In the library only some 1.6% were active in any assay of this set; here they are far more common.
T cell modulator – T cell immune modulators affecting CD8 T cell-vesicle binding; AID 2052; 2C CD8+ T cell-vesicle binding, flow cytometry; active compounds read low; 0.068% of 330,000 active; response (vesicle binding), % at 7 µM;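 active = response, share of CD8 T cells binding vesicles, and their 90th percentile fluorescence all below set limits, cut at about 80% in these data, passing the limit was not always enough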;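 note: values below 100% mean blocked vesicle binding to the CD8+ T cells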
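Incubation: binding step 1.5 h, 37 °C, antibody labelling 20 min, ice; system: murine 2C transgenic CD8+ T lymphocytes; technique: cytometric PE anti-B7-1 and Alexa647 anti-CD8 signals after 1% paraformaldehyde fixation; also added: QL9-charged Drosophila Ld/ICAM-1/B7-1 vesicles; control set: naked versus QL9-loaded vesicles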
DSG3 Ab inh – inhibitors of pemphigus antibody binding to human desmoglein-3; 0.48% of 310,000 active; DSG3-coupled beads, scFv-anti-DSG3-GFP binding, flow cytometry; active compounds read low; binding (percent of control), % at 10 µM; AID 588358; P32926;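 active = binding more than 3 SD below its plate's average and above zero; inconclusive = below that plate limit but binding exactly zero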;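 note: hits lower antibody fragment binding to DSG3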
GASC-1 inh – blocks human GASC-1 demethylase activity | inhibition, % at 2.35 µM | Q9H3R0 | 0.069% of 330,000 active | GST-JMJD2C(1-420) H3K9me3 demethylation, DELFIA europium;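 active = more than half of a compound's replicate wells show inhibition beyond 50%, single wells judged on their own value; inconclusive = some, but no more than half, of replicates pass 50% inhibition; inactive = no replicate passes 50% inhibition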;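 note: signal counts dimethyl H3K9 product captured on neutravidin plate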
Target sequence (Q9H3R0 1-420 limits assumed): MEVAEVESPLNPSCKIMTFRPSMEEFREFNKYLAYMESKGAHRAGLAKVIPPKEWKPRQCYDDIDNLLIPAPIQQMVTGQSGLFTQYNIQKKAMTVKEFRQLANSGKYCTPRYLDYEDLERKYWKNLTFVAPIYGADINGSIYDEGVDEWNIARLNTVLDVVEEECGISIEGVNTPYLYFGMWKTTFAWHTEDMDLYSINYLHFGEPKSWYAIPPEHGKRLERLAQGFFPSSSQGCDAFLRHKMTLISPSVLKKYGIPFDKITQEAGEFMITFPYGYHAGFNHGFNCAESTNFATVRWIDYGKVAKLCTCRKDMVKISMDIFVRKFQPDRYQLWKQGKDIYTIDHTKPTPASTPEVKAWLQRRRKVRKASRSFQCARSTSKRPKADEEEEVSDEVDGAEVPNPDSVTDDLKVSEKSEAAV
LANA-H2A inh – blocks KSHV LANA binding to histone H2A/H2B; Q9QR71; cell-free LANA-H2A/H2B peptide, fluorescence polarization; 0.6% of 320,000 active; inhibition, % (no concentration beside the values); in the data active = inhibition mostly above about 10%, no sharp cut-off; inactive = mostly below about 6.7%
Arr AP2 block – blocks beta-arrestin peptide binding to AP2 adaptin. 0.31% of 340,000 active. inhibition, % at 10 µM. FITC-arrestin peptide / GST-AP2 beads, flow cytometry; AP2 beta2 appendage carries R879A mutation;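 active = inhibition above a set limit, near 3 SD of compounds lacking own fluorescence, cut at about 54% in these data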
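System: GST-tagged AP2 beta2-adaptin appendage (R879A) on 4 µm glutathione beads / Reagent: FITC-arrestin peptide, 50 nM / Detection: HyperCyt-sampled flow cytometry, FL1 channel, ex 488/em 535 nm / Timing: 12 min plus 1 h, RT / Buffer or medium: PBS plus Tween 20 (0.05%) and BSA (0.1%)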
HDAC3 inh – blocks human histone deacetylase 3; inhibition, % at 8.3 µM; 0.15% of 320,000 active; AID 2718; recombinant HDAC3, fluorogenic peptide/trypsin coupled, fluorescence; in the data active = inhibition above about 26%, passing the limit was not always enough; inconclusive = no clear call, values can overlap the other calls
A number is an active result; i = inactive; ? = inconclusive; nt = not tested or not shown; + = active, no number.

SMILES | T cell modulator | DSG3 Ab inh | GASC-1 inh | LANA-H2A inh | Arr AP2 block | HDAC3 inh
O=C(CO/N=C/c1ccccc1O)N1CCc2ccccc21 | i | i | i | i | i | i
O=C(c1ccc(NS(=O)(=O)c2ccc(Cl)c(Cl)c2)cc1)N1CCOCC1 | nt | i | nt | nt | i | nt
O=C(C[C@H]1C/C=C\CC[C@H](Cc2ccc(F)cc2)C(=O)O[C@@H](c2ccccc2)CNC1=O)N[C@@H](CO)Cc1ccccc1 | i | i | i | i | i | i
COc1cc(-c2ccc3oc(-c4cccc(C)c4)c(C#CC4(O)CCCCC4)c3c2)cc(OC)c1OC | i | i | i | i | i | i
CCOc1cc(NC(=S)NCCOC)c(OCC)cc1NC(=O)c1cccs1 | i | nt | 69 | i | nt | i
CCN(CCn1cccn1)Cc1nc(-c2ccccc2)no1 | i | i | i | i | i | i
Cc1ccccc1-c1cc(C(=O)NCc2cccc(C(F)(F)F)c2)n(CC2CC(c3cccnc3)=NO2)n1 (stereo not drawn) | i | i | nt | i | i | 25.4
CCCCn1c(N)c(N(CCOC)C(=O)c2cc(-c3ccccc3Cl)nc3ccccc23)c(=O)[nH]c1=O | i | i | i | nt | i | nt
COc1ccc(NC(=O)CN(C)C(=O)C2=NN(c3ccccc3)C(=O)CC2)cc1 | i | i | i | i | i | i
COc1ccc(/C(O)=C2/C(=O)C(=O)N(Cc3cccnc3)C2c2ccco2)cc1OC (stereo not drawn) | 48 | nt | i | i | i | i
CN1C(N)=NC(=O)/C1=C\c1ccc(Br)cc1 | i | i | i | i | i | i
CN(c1ccc(C(=O)NC2CC3CCC2C3)cc1)S(C)(=O)=O (stereo not drawn) | i | 6.6 | i | i | i | i
O=C(CCNC(=O)c1ccc([N+](=O)[O-])cc1)Nc1cccc(S(=O)(=O)N2CCCCCC2)c1 | i | i | i | 12 | i | i
Brc1ccc(CNCCCSc2ncccn2)cc1 | i | i | i | i | i | 34.5
CC1CCCC(NS(=O)(=O)c2ccc3c(c2)OCCO3)C1C (stereo not drawn) | i | i | i | i | i | i
CC(=O)N1CC(=O)N=C1SCC(=O)Nc1nc(C)c(-c2ccccc2)s1 | i | i | i | i | i | 26
O=C1N=c2ccccc2=C1c1sc(Nc2ccc(O)cc2)nc1O | nt | -15 | nt | nt | i | nt
Cc1ccc(-n2c(-c3ccncc3)n[nH]c2=S)cc1 | i | i | i | i | i | i
Cc1cccc(C(=O)n2cnnc2N)c1 | i | i | i | i | i | 44
CCCN(CCC)Cc1c(C(=O)N/N=C/c2c[nH]c3ccccc23)nnn1-c1nonc1N | i | i | i | i | i | 32
CSc1nc(Cc2ccccc2)cc(=O)[nH]1 | i | 61 | i | i | i | i
Cc1ccc(C(=O)Nc2ccc(F)cc2)cc1NC1=NC2CS(=O)(=O)CC2S1 (stereo not drawn) | i | i | i | i | i | i
Nc1nc(SCC(=O)Nc2cccc(S(=O)(=O)N3CCCCCC3)c2)n[nH]1 | i | i | i | 171 | i | i
O=C(COC(=O)c1ccc[n+]([O-])c1)Nc1cc([N+](=O)[O-])ccc1Cl | i | i | i | i | i | i
Cc1ccc(NC2(C(F)(F)F)N=C(c3ccccc3)NC2=O)nc1 (stereo not drawn) | i | i | i | i | i | i
SMILES | T cell modulator | DSG3 Ab inh | GASC-1 inh | LANA-H2A inh | Arr AP2 block | HDAC3 inh
COCCCNc1nc2ccccc2nc1NS(=O)(=O)c1ccc(C)c(C)c1 | i | i | i | i | i | i
COC(=O)[C@@]1(Cc2ccc(F)cc2)[C@H]2c3cc(C(=O)N4CCCC4)n(CCCNc4ncc(C(F)(F)F)cc4Cl)c3C[C@H]2CN1C(=O)c1ccccc1 | i | nt | i | i | i | i
NS(=O)(=O)c1cccc(NC(=O)CSc2nnc(NC3CC3)s2)c1 | nt | i | nt | nt | nt | nt
Cc1cc(C)cc(NC(=O)CSc2nc(=O)n(CCCN3CCOCC3)c3c2CCCC3)c1 | i | i | i | i | i | i
COc1ccc(-c2[nH]ncc2/C=N\NC(=O)c2ccc(Br)o2)cc1OC | i | i | i | i | i | i
COc1ccc(CCn2c(NN)nc3c2c(=O)[nH]c(=O)n3C)cc1 | i | 79 | i | i | i | i
O=C(Nc1ccccc1N1CCCC1)C1CCCO1 (stereo not drawn) | nt | i | nt | nt | i | nt
O=C(CN1CCc2[nH]c3ccccc3c2C1)N1CCCCC1 | i | nt | i | 18.3 | i | i
c1ccc2ncccc2c1 | i | 77 | nt | nt | i | nt
O=C(Cc1cccs1)Nc1cc(S(=O)(=O)N2CCCCC2)ccc1Cl | i | i | i | 82 | i | i
O=C(O)c1cn2c3c(ccc(Cl)c3c1=O)OCC2 | i | i | i | i | i | i
COc1cc(OC)cc(C(=O)Nc2cc(NC(=O)c3ccco3)ccc2OC)c1 | i | i | i | i | i | i
O=C/C=C/c1c(-c2ccccc2)cc2oc3ccccc3cc1-2 | i | i | i | i | i | i
Cc1ccc2nc3c(cc2c1)c(NS(=O)(=O)c1ccccc1)nn3CC(C)C | i | 82.5 | i | i | i | i
C#CCNC(=O)C1=C[C@@H](c2coc3ccccc3c2=O)C[C@@H](OCc2ccc(CO)cc2)O1 | i | i | i | i | i | 36
COC(=O)COc1cccc2c(=O)n(CC(=O)Nc3ccc4c(c3)OCCO4)ccc12 | i | 51.4 | i | i | i | i
c1ccn2c(SCc3cn4ccsc4n3)nnc2c1 | i | i | 51 | i | i | i
CCOC(=O)c1cc2c(C)nn(-c3ccccc3)c2s1 | i | -30 | i | i | i | i
Cc1cccc(CC2CC(=O)N(c3ccc(C)cc3Br)C2=O)c1 (stereo not drawn) | i | i | i | 25.6 | i | i
CC(Oc1ccc(Br)cc1)C(=O)N1CCN(c2ccccn2)CC1 (stereo not drawn) | i | i | i | i | i | i
COc1cccc2cc(C(=O)CS(=O)(=O)c3ccc(C)cc3)c(=O)oc12 | i | i | i | i | i | i
Cc1c(C(=O)NNC(=O)c2cccnc2)cccc1[N+](=O)[O-] | 0.0 | i | i | i | i | i
O=C(CN1CCN(Cc2ccccc2Cl)CC1)N/N=C/C=C/c1ccco1 | i | i | i | i | i | i
COCCN1C=C2C(=O)C(C)(OC(=O)CCc3ccccc3)C(=O)C=C2C=C1c1ccc(C#N)cc1 (stereo not drawn) | i | i | i | 101 | i | i
COC(=O)Cn1c(C)nc(=O)c(-c2ccccc2)c1C | i | i | i | 14.7 | i | i
O=P(O)(O)CP(=O)(O)O | i | nt | i | 81 | nt | nt
O=C(CCC(=O)OCC(=O)c1ccccc1)Nc1cccc2cccnc12 | i | 8.4 | i | i | i | i

Screening data deposited in PubChem by several laboratories.
